We go through 18 compounds from ChEMBL document CHEMBL1914377, “Preliminary finding on a new calcium channel entry blocker chemotype: 5,6-diamino-4-hydroxy-2-mercaptopyrimidine derivatives” (J Med Chem, 2011).

Molecules are shown by their SMILES.

A short description of test [1]: Cardiovascular activity in guinea pig left atrium assessed as negative inotropic activity by measuring decrease of 1 Hz-induced tension at 5 x 10^-5 M relative to control. The class given is functional. The following applies: Cavia porcellus, Cardiac atrium.
Test [2] in a line: Cardiovascular activity in guinea pig spontaneously beating right atrium assessed as negative chronotropic activity by measuring decrease of atrial rate at 10^-5 M relative to control. The format is functional. The following applies: Cavia porcellus, Cardiac atrium.
In test [3] the test system is Aorta. As to the kind of experiment: Vasorelaxant activity in guinea pig K+-depolarized guinea pig aortic strip assessed as inhibition of calcium-induced contraction at 10^-4 M relative to control. The class given is functional. The following applies: Cavia porcellus.
The nature of test [4]: Cardiovascular activity in guinea pig left atrium assessed as negative inotropic activity by measuring decrease of 1 Hz-induced tension. As to conditions: Cavia porcellus, Cardiac atrium. The format is functional, tissue-based. The procedure, abridged: (§1)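 Log concentration–response curves fitted by probit analysis (Litchfield and Wilcoxon), n = 4–7. They were not calculated when the maximum effect was below 50%.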

The nature of test [5]: Cardiovascular activity in guinea pig left atrium assessed as negative inotropic activity by measuring decrease of 1 Hz-induced tension at 10^-4 M relative to control. The class given is functional. The following applies: Cavia porcellus, Cardiac atrium.
A short description of test [6]: Vasorelaxant activity in guinea pig K+-depolarized guinea pig longitudinal smooth muscle assessed as inhibition of calcium-induced contraction. The class given is functional, Cavia porcellus.
The test system of test [7] is Aorta. As to the kind of experiment: Vasorelaxant activity in guinea pig K+-depolarized guinea pig aortic strip assessed as inhibition of calcium-induced contraction. As to conditions: Cavia porcellus. The class given is functional, tissue-based. The procedure, abridged:
as §1

Test [8] is described as follows: Vasorelaxant activity in guinea pig K+-depolarized guinea pig longitudinal smooth muscle assessed as inhibition of calcium-induced contraction at 5 x 10^-5 M relative to control. The format is functional. The following applies: Cavia porcellus. The essentials:
(§2)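 Guinea-pig longitudinal smooth muscle depolarized with K+ (80 mM). Percent inhibition of calcium-induced contraction was measured at single concentrations of 10^-4 M, 5 × 10^-5 M or 10^-5 M. Results are mean ± SEM.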

The nature of test [9]: Cardiovascular activity in guinea pig spontaneously beating right atrium assessed as negative chronotropic activity by measuring decrease of atrial rate at 5 x 10^-5 M relative to control. The following applies: Cavia porcellus, Cardiac atrium. The class given is functional.
The nature of test [10]: Cardiovascular activity in guinea pig spontaneously beating right atrium assessed as negative chronotropic activity by measuring decrease of atrial rate at 10^-4 M relative to control. The class given is functional. As to conditions: Cavia porcellus, Cardiac atrium.
The nature of test [11]: Cardiovascular activity in guinea pig left atrium assessed as negative inotropic activity by measuring decrease of 1 Hz-induced tension at 10^-5 M relative to control. The format is functional. The following applies: Cavia porcellus, Cardiac atrium.
Test [12] is described as follows: Vasorelaxant activity in guinea pig K+-depolarized guinea pig longitudinal smooth muscle assessed as inhibition of calcium-induced contraction at 10^-5 M relative to control. The class given is functional. As to conditions: Cavia porcellus. The procedure, abridged:
as §2

In another test the test system is CHO. The test can be described thus: Inhibition of L-type alpha9beta3alpha2/gamma4 calcium channel expressed in CHO cells using Ba2+ as charge carrier at 10 uM by patch clamp electrophysiological assay relative to control. The class given is cell-based. The procedure, abridged:
(§3)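 Whole-cell patch clamp with Ba2+ currents. L-type current was recorded in transfected CHO cells and T-type current in TT cells, whose only voltage-gated Ca2+ currents are T-type. The read-out was percent decrease in peak current, comparing the mean of five consecutive steady-state sweeps in control and in drug. Results are mean ± SEM, n = 5–7 cells per group.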
In general terms: In patch-clamp work, channel activity is measured electrically.

For test [13], the system named is Aorta. The test can be described thus: Vasorelaxant activity in guinea pig K+-depolarized guinea pig aortic strip assessed as inhibition of calcium-induced contraction at 5 x 10^-5 M relative to control. The format is functional. As to conditions: Cavia porcellus.
The next test relates to TT. As to the kind of experiment: Inhibition of T-type calcium channel expressed in human TT cells using Ba2+ as charge carrier at 10 uM by patch clamp electrophysiological assay relative to control. The format is cell-based. The procedure, abridged: as §3
Test [14] is described as follows: Cardiovascular activity in guinea pig left atrium assessed as negative inotropic activity by measuring decrease of 1 Hz-induced tension at 5 x 10^-6 M relative to control. The class given is functional. As to conditions: Cavia porcellus, Cardiac atrium.
Test [15] in a line: Cardiovascular activity in guinea pig spontaneously beating right atrium assessed as negative chronotropic activity by measuring decrease of atrial rate. The format is functional. As to conditions: Cavia porcellus, Cardiac atrium. The procedure, abridged: as §1
Test [16] can be described thus: Cardiovascular activity in guinea pig left atrium assessed as negative inotropic activity by measuring decrease of 1 Hz-induced tension in presence of adenosine A1 receptor antagonist DPCPX. The class given is functional, tissue-based. The following applies: Cavia porcellus, Cardiac atrium. The essentials: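 Negative inotropic concentration–response determined in the presence of the A1 antagonist DPCPX at 1 μM.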

Test [17] in a line: Vasorelaxant activity in guinea pig K+-depolarized guinea pig longitudinal smooth muscle assessed as inhibition of calcium-induced contraction at 10^-4 M relative to control. The following applies: Cavia porcellus. The class given is functional. The procedure, abridged:
as §2

The inhibition is the share of the control response that was lost under treatment. Broadly, the EC50 is the concentration at which the effect is half-maximal. For `CCCSc1nc(NC(C)=O)c(N(CCC)CCC)c(OCC)n1`, the inhibition at 50 µM in test [1] came to 71%. Further, in test [2], the inhibition at 10 µM was 2%. Further, the inhibition at 100 µM with Aorta [3] was 23%. Also, in test [4], the EC50 turned out to be 1000 nM.

A word on the IC50: it is the concentration that inhibits the measured activity by half. For the compound `CCCSc1nc(N)c(N(CCC)CCC)c(=O)[nH]1`, the inhibition at 100 µM in test [5] is 87%; in the test on Aorta [3], 54%. Further, the results for the IC50 (in test [6]; with Aorta [7]) were 13900 nM and 14900 nM, respectively. In addition, the inhibition in [8] turned out to be 87%. The half-maximal effective concentration (EC50) in test [4] was found to be 1960 nM. Moreover, the inhibition at 50 µM in [9] worked out at 39%.

For `CCOc1nc(SCCOC)nc(NC(C)=O)c1N(CCOC)CCOC`, the inhibition at 100 µM turned out to be 3% in test [10] and 10% in the test on Aorta [3]. Moreover, the inhibition at 10 µM in [11] came out at 80%. For the same compound, the 50% effective concentration (EC50) in test [4] amounted to 620 nM.

Take `CCCSc1nc(NC(C)=O)c(N(CCC)CCC)c(=O)n1CC`: the results for the inhibition (in [12]; in the test with CHO; with TT) were 72%, 56% and 22.3%, respectively. Moreover, the 50% inhibitory concentration (IC50) in test [6] stood at 4860 nM. Further, the inhibition at 50 µM was determined as 60% in test [1], 13% with Aorta [13] and 13% in [9]. For the same compound, in test [4], the 50% effective concentration (EC50) stood at 530 nM.

As to `CCCSc1nc(NC(C)=O)c(N(CCC)CCC)c(=O)[nH]1`, in test [14], the inhibition at 5 µM came to 62%. In addition, in [2], the inhibition at 10 µM is 7%. The inhibition at 100 µM with Aorta [3] worked out at 30%. Besides, the EC50 in test [4] is 280 nM.

As usually defined, the EC30 is the point of the concentration-response curve where the effect stands at 30%. As for `CC(=O)Nc1nc(SCc2ccccc2)[nH]c(=O)c1N(Cc1ccccc1)Cc1ccccc1`, the inhibition at 100 µM in test [10] was determined as 95%; in [5] it was 90%; in the test with Aorta [3] it was 31%. Also, the EC30 in test [15] worked out at 6790 nM. Also, the EC50 in test [4] worked out at 1410 nM.

For `Nc1nc(SCc2ccccc2)[nH]c(=O)c1N(Cc1ccccc1)Cc1ccccc1`, the inhibition at 100 µM was found to be 80% in [10] and 60% in [5]. Moreover, the 30% effect concentration (EC30) in test [15] came out at 8630 nM. Moreover, in the test with Aorta [13], the inhibition at 50 µM stood at 2%. Also, the 50% effective concentration (EC50) in test [4] came out at 3160 nM.

For `CCOc1nc(SCc2ccccc2)nc(N)c1N(Cc1ccccc1)Cc1ccccc1`, the inhibition at 100 µM was 33% in [10] and 62% in test [5]. In addition, the inhibition at 50 µM with Aorta [13] came out at 2%. The concentration for a half-maximal effect (EC50) in [4] was 1490 nM.

As for `CCOc1nc(SCc2ccccc2)nc(NC(C)=O)c1N(Cc1ccccc1)Cc1ccccc1`, the inhibition at 100 µM in test [10] was 44%. Besides, the inhibition at 10 µM in [11] was 64%. Moreover, the inhibition at 50 µM in the test with Aorta [13] is 20%. The concentration for a half-maximal effect (EC50) in test [4] was 270 nM.

Turning to `CCn1c(SCc2ccccc2)nc(N)c(N(Cc2ccccc2)Cc2ccccc2)c1=O`, the values for the inhibition at 100 µM (in [10]; in [5]; in the test with Aorta [3]) were 63%, 56% and 7%, respectively. The concentration for half-maximal inhibition (IC50) in [6] was found to be 2910 nM. The inhibition in the test on CHO came to 60.7%; with TT, 11.9%; in [17] it was 94%. The concentration for an effect of 30% (EC30) in test [15] amounted to 18100 nM. Also, the 50% effective concentration (EC50) in test [16] was 500 nM; in test [4], 450 nM.

With `CCOc1nc(SCCOC)nc(N)c1N(CCOC)CCOC`, the results for the inhibition at 100 µM (in [10]; in the test on Aorta [3]) were 45% and 22%, respectively. For the same compound, in [1], the inhibition at 50 µM is 79%. Also, the EC50 in test [4] turned out to be 310 nM.

Turning to `COCCSc1nc(NC(C)=O)c(N(CCOC)CCOC)c(=O)[nH]1`, the figures for the inhibition at 100 µM (in test [5]; in the test on Aorta [3]) were 90% and 2%, respectively. Moreover, the concentration giving a half-maximal response (EC50) in [4] amounted to 960 nM. In addition, in [9], the inhibition at 50 µM turned out to be 6%.

Turning to `CCCSc1nc(N)c(N(CCC)CCC)c(OCC)n1`, the inhibition at 100 µM was 27% in test [10] and 16% in the test on Aorta [3]. Further, the inhibition at 10 µM in test [11] was determined as 68%. Also, the half-maximal inhibitory concentration (IC50) in test [6] amounted to 10700 nM. For the same compound, the inhibition in test [17] amounted to 83%. In addition, the concentration giving a half-maximal response (EC50) in test [4] turned out to be 150 nM.

Regarding `CCCSc1nc(N)c(N(CCC)CCC)c(=O)n1CC`, the inhibition at 10 µM in [11] was found to be 56%. The concentration for half-maximal inhibition (IC50) in [6] is 3390 nM. Besides, the inhibition came to 54% in the test with CHO, 35.3% in the test with TT and 93% in test [8]. In the test on Aorta [3], the inhibition at 100 µM came to 28%. Further, in [4], the EC50 is 600 nM. Besides, in test [9], the inhibition at 50 µM is 22%.

On to `CCn1c(SCCOC)nc(N)c(N(CCOC)CCOC)c1=O`, for which the inhibition at 100 µM stood at 11% in test [10] and 33% in the test on Aorta [3]. Moreover, the inhibition at 10 µM in test [11] was determined as 76%. The half-maximal inhibitory concentration (IC50) in test [6] came out at 21500 nM. Moreover, the inhibition in the test on CHO stood at 52%; in the test on TT it was 24.7%; in [17], 60%. Further, the half-maximal effective concentration (EC50) in [4] is 230 nM.

As to `CCn1c(SCCOC)nc(NC(C)=O)c(N(CCOC)CCOC)c1=O`, the inhibition at 100 µM in test [10] was found to be 2%; in test [5], 81%; with Aorta [3], 2%. In addition, the IC50 in test [6] is 23800 nM. Besides, the inhibition with CHO was found to be 37%; in the test with TT, 12.3%; in test [17] it was 91%. Moreover, in test [4], the half-maximal effective concentration (EC50) worked out at 770 nM.

As to `COCCSc1nc(N)c(N(CCOC)CCOC)c(=O)[nH]1`, the inhibition at 10 µM in test [11] worked out at 93%; in [2], 13%. Moreover, in the test with Aorta [3], the inhibition at 100 µM was 10%. Besides, the half-maximal effective concentration (EC50) in test [4] is 340 nM.

Turning to `CCn1c(SCc2ccccc2)nc(NC(C)=O)c(N(Cc2ccccc2)Cc2ccccc2)c1=O`, the inhibition in test [12] amounted to 90%; in the test with CHO it was 58%; in the test with TT, 15.2%. Also, the IC50 in test [6] turned out to be 1480 nM. For the same compound, the inhibition at 50 µM is 66% in test [1] and 72% in test [9]. For the same compound, the EC30 in test [15] was 14100 nM. The inhibition at 100 µM in the test with Aorta [3] turned out to be 25%. The EC50 in test [4] came out at 290 nM.
